CXCR6 block = CXCR6 receptor inhibitors, primary screen, cell-based, beta-arrestin, luminescence, CHO-K1 PathHunter, 1536-well. C-X-C chemokine receptor type 6 (Homo sapiens), O00574. inhibition, % at 20 µM. 360,000 compounds, 0.36% hits; in the data active = inhibition above about 34%, passing the limit was not always enough;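 also: antagonist mode with CXCL16 agonist at 10 nM final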
APJ antag = antagonists of human apelin receptor APJ, primary screen, CHO-K1 cells, beta-arrestin complementation, luminescence | P35414 | inhibition, % at 20 µM | 330,000 compounds, 0.32% hits | AID 2521, 2010;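 active = inhibition above about 40% at 20 µM, limit read from the data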;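 also: cells challenged with 10 nM apelin-13 agonist together with compound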
Target sequence (P35414 whole entry, looked up): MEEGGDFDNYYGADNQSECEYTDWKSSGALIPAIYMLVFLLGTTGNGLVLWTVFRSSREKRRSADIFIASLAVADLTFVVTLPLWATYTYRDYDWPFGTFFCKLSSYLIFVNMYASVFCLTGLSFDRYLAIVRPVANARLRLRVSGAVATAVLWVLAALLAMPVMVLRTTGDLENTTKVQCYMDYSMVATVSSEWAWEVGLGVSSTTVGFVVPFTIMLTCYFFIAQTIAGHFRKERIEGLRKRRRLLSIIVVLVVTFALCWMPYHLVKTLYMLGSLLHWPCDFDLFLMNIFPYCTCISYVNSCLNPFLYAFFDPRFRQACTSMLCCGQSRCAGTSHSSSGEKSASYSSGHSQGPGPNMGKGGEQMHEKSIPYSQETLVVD
APJ ag = agonists of human apelin receptor APJ, primary screen, CHO-K1 cells, PathHunter beta-arrestin, luminescence. P35414. 0% DMSO wells, 100% apelin. activation, % at 20 µM. 330,000 compounds, 0.11% hits. AID 2520, 2010;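 active = activation more than six SD over the plate average, tested at 20 µM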
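Material: CHO-K1 APJ beta-arrestin complementation cell line; Input: cell density 1000 per well; Incubation: compound stimulation 90 min at 25 °C, detection 60 min; Signal: luminescence from split beta-galactosidase complementation, Galacton Star/Emerald II substrate; Controls: DMSO-only wells as negative, 10 nM Apelin-13 as positive control.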
EBI2 block = EBI2 receptor antagonists, beta-arrestin recruitment, primary screen, cell-based, luminescence, 7a,25-OHC stimulation, uHTS; 7a,25-OHC stimulated; inhibition, % at 5 µM; 360,000 compounds, 0.81% hits; in the data active = inhibition above about 38%;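 also: enzyme fragment complementation signal reports receptor beta-arrestin coupling in cells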
CCR6 antagonist = CCR6 receptor antagonists, primary screen, cell-based, CHO-K1, luminescence, beta-arrestin, uHTS. C-C chemokine receptor type 6 (Homo sapiens), P51684. CHO-K1 CCR6 PathHunter beta-arrestin, CCL20-stimulated. inhibition, % at 20 µM. 340,000 compounds, 0.49% hits. AID 493098, 2011;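 active = compounds whose inhibition of the agonist-driven luminescence signal at 20 µM reaches about 50%, limit read from the data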;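 also: cells stimulated with CCL20 at 14 nM final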
EBI2 conf = EBI2 antagonist hit retest, beta-arrestin, confirmation, cell-based, single concentration, luminescence, 7a,25-OHC stimulation. inhibition, % at 5 µM. 7a,25-OHC antagonism. 2,400 compounds, 29% hits. shares compounds with EBI2 block;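 active = inhibition of at least 50%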
EBI2 ag = EBI2 agonist activity of antagonist hits, confirmation, counter-screen for EBI2 antagonist project, cell-based, single concentration, agonist mode, luminescence. shares compounds with EBI2 block. EBI2-expressing cells, 60 min; 0% vehicle, 100% 7α,25-dihydroxycholesterol control. activation, % at 5 µM. 2,400 tested, under 10 active. AID 652000, 2013;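 active = activation of at least 50%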
bGal cs = E. coli beta-galactosidase enzyme inhibition, confirmation, counter-screen for EBI2 antagonist project, biochemical, luminescence, single concentration; 2,400 compounds, 1% hits; shares compounds with EBI2 block; purified beta-galactosidase, luminescent Galacton Star, 15 min; inhibition, % at 5 µM;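 active = replicate-average signal at least 3 plate SD below neutral wells, shown as high inhibition, flagging enzyme-inhibiting false positives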;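 also: higher means stronger loss of beta-gal luminescence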
A number is an active result; . = inactive; / = not tested or not shown. An excerpt weighted towards active compounds, which were near 1.5% of everything screened.

SMILES	CXCR6 block	APJ antag	APJ ag	EBI2 block	CCR6 antagonist	EBI2 conf	EBI2 ag	bGal cs
O=C(NCc1ccc(F)cc1)C1CCN(S(=O)(=O)c2ccc(Br)s2)CC1	.	.	.	52	.	.	.	.
CCCC(=O)n1nc(-c2ccc(Cl)cc2)nc1SC	.	.	.	80	.	.	.	.
Cc1nc(C)c(-c2csc(Nc3ccc(F)cc3)n2)s1	.	.	.	46.0	.	51.8	.	.
COc1ccc(-c2cc(C(=O)N3CCN(S(=O)(=O)c4ccccc4)CC3)[nH]n2)cc1	.	.	.	48	.	.	.	.
O=C(CSC1=Nc2ccccc2C2=NC(c3ccccc3)C(=O)N12)NC1CCCCC1 (stereo not drawn)	.	.	.	.	.	/	/	/
CCCOc1ccc(C(=O)N2CCN(c3ccc(NC(=O)CC)cc3Cl)CC2)cc1	.	.	.	70	.	59	.	.
O=C(NC(=S)Nc1ccc(CN2CCOCC2)cc1)c1ccc2c(c1)OCCO2	.	.	.	.	.	/	/	/
Cc1ccc(Nc2ccc([N+](=O)[O-])ccc2=O)cc1	.	.	.	.	.	/	/	/
CCn1c(C(=O)OC)cc2c1ccn2-c1ccc(F)cc1	.	.	.	46	.	.	.	.
CC1(C)CCCC2(C)C1CCC1(C)OC(=O)CCC12 (stereo not drawn)	.	/	/	.	/	/	/	/
CC(=O)Nc1ccc(Nc2cc(C)nc3c(-c4ccc(Cl)cc4)cnn23)cc1	.	.	.	53.4	.	.	.	.
O=C(c1ccc(Cl)cc1)N1CCN(S(=O)(=O)/C=C/c2ccccc2)CC1	.	.	.	92	.	67	.	.
COc1ccc(NC(=O)C(Cl)=C(Cl)Cl)cn1	.	.	.	.	.	/	/	/
CCOC(=O)C1CCCN(C(=S)Nc2cccc(Cl)c2)C1 (stereo not drawn)	.	.	.	.	.	/	/	/
O=C(COc1ccc(-c2ccccc2)cc1)N1CCN(C(=O)c2cccnc2)CC1	.	.	.	.	.	/	/	/
C#CCOc1c(Cl)cc(/C=C2/C(=O)ON=C2C)cc1OC	.	.	.	.	.	/	/	/
CCOc1cc(CNc2ccccc2)cc(Br)c1OCc1ccc(F)cc1	.	.	.	48.6	.	.	.	.
CCOc1ccc(NC(=S)N(CCc2ccncc2)C(C)C)cc1	.	.	.	52	.	.	.	.
COc1cc2nc(SCc3c(C)noc3C)n(CCC3=CCCCC3)c(=O)c2cc1OC	.	.	.	46	.	.	.	.
COc1cc(CNc2ccc3[nH]c(=O)[nH]c3c2)cc(Br)c1OCc1ccc(F)cc1	.	.	.	.	.	/	/	/
O=C(NCCc1ccc(Cl)cc1)C1CCN(S(=O)(=O)N2CCCCC2)CC1	.	.	.	44	.	.	.	.
CS(=O)(=O)N(CC(=O)N1CCN(c2ccccc2F)CC1)c1cc(C(F)(F)F)ccc1Cl	.	.	.	64.5	.	.	.	.
CC1(c2cccs2)CC(c2cccs2)=C(C#N)C(=O)N1 (stereo not drawn)	.	.	.	85	.	64	.	.
CCOc1cc(CNc2ccc(Br)cc2)cc(Br)c1OCC(=O)NC(C)(C)C	.	.	.	66.1	.	.	.	.
CCO[C@H]1C[C@@H](c2ccc(CC)cc2)N(S(=O)(=O)c2ccc(C)cc2)C2CC(c3ccc(CC)cc3)N(S(=O)(=O)c3ccc(C)cc3)CC21 (stereo partly drawn)	/	/	/	.	/	/	/	/
SMILES	CXCR6 block	APJ antag	APJ ag	EBI2 block	CCR6 antagonist	EBI2 conf	EBI2 ag	bGal cs
C[C@@H]1CN([C@@H](C)CO)C(=O)CCCn2nncc2CO[C@@H]1CN(C)S(=O)(=O)c1ccccc1	.	/	/	.	/	/	/	/
O=C(NCc1ccc(F)cc1)C1CCCN(S(=O)(=O)c2ccc(Br)s2)C1 (stereo not drawn)	.	.	.	.	.	/	/	/
Cc1ccc(C)c(N2CCN(C(=O)c3ccc(N4CCCC4=O)cc3)CC2)c1	.	.	.	48	.	.	.	.
COc1ccc(Cc2nc3ccc(C(=O)N(C)Cc4nccn4C)cc3o2)cc1	.	/	/	.	/	/	/	/
CCOC(=O)N1CCC(=NNC(=O)Cn2ccc(C(F)(F)F)n2)CC1	.	.	.	.	.	/	/	/
Cc1ccc(/C=N/NC(=O)CNC(=O)c2ccc(S(=O)(=O)N(C)C)cc2)cc1	.	.	.	45.5	.	.	.	.
CCOc1cc(OCC)cc(C(=O)N2CCC[C@H]2C(=O)N2CCC[C@H]2C(=O)N(C)Cc2ccccc2)c1	.	/	/	.	/	/	/	/
COc1ccc(S(=O)(=O)N2CCC(C(=O)NCCc3c[nH]c4ccccc34)CC2)cc1	.	.	.	45	.	.	.	.
COc1ccc(C(=O)N/C(=C\c2ccco2)C(=O)OCc2ccco2)cc1	.	.	.	.	.	/	/	/
Cc1cccc(Nc2nc(N3CCCC3)nc(N3CCCC3)n2)c1	.	.	.	42	.	.	.	.
CCOc1cc(S(=O)(=O)N2CCC(Cc3ccccc3)CC2)c(OCC)cc1-n1cnnn1	.	.	.	45	.	.	.	.
O=C1c2cc(CO)cc(O)c2C(=O)c2c(O[C@@H]3OC(CO)[C@@H](O)[C@@H](O)[C@@H]3O)cccc21 (stereo partly drawn)	.	.	.	.	.	/	/	/
O=C(Cn1nnc2ccccc21)OCC(=O)c1ccccc1	.	.	.	.	.	/	/	/
CCN1C(=O)/C(=C/c2nc3ccccc3c(=O)n2-c2ccccc2)c2ccccc21	.	.	.	45	.	51	.	.
Cc1ccc(CNC(=O)c2ccc(N(C)S(=O)(=O)c3ccccc3)cc2)cc1	.	.	.	83.4	.	.	.	.
CCOC(=O)C1CCN(C(=O)/C=C/c2ccccc2)CC1	.	.	.	65	.	51	.	.
Cc1noc(C)c1COc1ccccc1C(=O)N(C)CC(=O)Nc1ccc(F)c(F)c1F	.	.	.	.	.	/	/	/
O=C(c1cc2ccccc2o1)N1CCN(S(=O)(=O)c2cccs2)CC1	.	.	.	59	.	53	.	.
COc1cc(C=C2C(=O)c3ccccc3C2=O)cc(OC)c1	.	.	.	.	.	/	/	/

Screening data: PubChem, Sanford-Burnham Center for Chemical Genomics
